This is a sample that favours compounds with a hit; in the whole collection about 2.7% have one here.
ARFGAP1 inhibitor: inhibitors of rat ARFGAP1 GAP activity, primary screen, biochemical, fluorescence polarization, GDP tracer | hit rate 0.26% among 360,000 | AID 651572, 2012 | Arfgap1-stimulated ARF1 GTP hydrolysis, GDP FP detection | inhibition, % at 16.5 µM | ADP-ribosylation factor GTPase-activating protein 1 (Rattus norvegicus), Q62848;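 active means inhibition above a per-plate limit, mean inhibition of low control wells plus 3 SD, cut at about 25% in these data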;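 further: 0% = DMSO wells with enzyme and 100% = wells lacking Arfgap1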
Target sequence (Q62848 1-136 limits assumed): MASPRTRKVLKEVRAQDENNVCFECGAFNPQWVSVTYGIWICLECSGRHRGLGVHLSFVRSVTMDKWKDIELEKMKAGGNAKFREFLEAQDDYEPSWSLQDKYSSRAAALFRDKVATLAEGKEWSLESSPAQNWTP
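Material: truncated rat Arfgap1 GAP domain; Incubation: compound-enzyme preincubation 20 min, reaction 120 min, detection 60 min, 25 °C; Read-out: percent inhibition of Arfgap1-stimulated GTP hydrolysis; Technique: FP, GDP Alexa 633 tracer displaced from anti-GDP antibody, 620/688 nm; Controls: No-Arfgap1 wells (100%) versus DMSO full-reaction wells (0%); Replication: single well per compound.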
MsrA inh: bovine MsrA enzyme inhibitors, primary screen, biochemical, absorbance, HTS; Methionine sulfoxide reductase A (Bos taurus); AID 651718, 2012; inhibition, % at 15.5 µM; purified bovine MsrA, absorbance read-out; hit rate 0.75% among 360,000; in the data active means inhibition above about 4.5%;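 further: 0% = vehicle wells with enzyme and 100% = reference inhibitor wells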
NR1D1 modulator: modulators of Rev-erb alpha DNA binding, primary screen, biochemical, FITC-DNA, fluorescence polarization, uHTS; Nuclear receptor subfamily 1 group D member 1 (Homo sapiens), P20393; Rev-erbα–FITC-DNA binding, 90 min; activity, % at 10 µM; hit rate 0.79% among 370,000; AID 1259318, 2017;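 active means activity above about 14%, limit read from the data; passing the limit was not always enough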;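 further: 0% = DMSO wells with 35 nM protein and 100% = DMSO wells with 750 nM protein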
ASAP1 inh: inhibitors of human ASAP1 ArfGAP activity, primary screen, biochemical, fluorescence polarization | ASAP1-stimulated ARF1 GTP hydrolysis, GDP FP detection | inhibition, % at 16.5 µM | hit rate 0.19% among 360,000 | AID 624377, 2012; in the data active means inhibition above about 25%;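 further: 0% = vehicle with enzyme and substrate and 100% = no enzyme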
sPLA2-III inh: human group III sPLA2 inhibitors, primary screen, biochemical, QFRET, BODIPY PC-A2 liposome substrate | inhibition, % at 12.2 µM | AID 743126, 2013 | hit rate 0.56% among 370,000 | QFRET BODIPY PC-A2 liposome hydrolysis, fluorescence | Group 3 secretory phospholipase A2 (Homo sapiens), Q9NZ20;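 active means inhibition above mean plus 3 SD of compounds lying within the high and low control bounds, cut at about 19% in these data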;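 further: 0% = median of test compound wells and 100% = no enzyme DMSO wells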
Target sequence (Q9NZ20 whole entry, looked up): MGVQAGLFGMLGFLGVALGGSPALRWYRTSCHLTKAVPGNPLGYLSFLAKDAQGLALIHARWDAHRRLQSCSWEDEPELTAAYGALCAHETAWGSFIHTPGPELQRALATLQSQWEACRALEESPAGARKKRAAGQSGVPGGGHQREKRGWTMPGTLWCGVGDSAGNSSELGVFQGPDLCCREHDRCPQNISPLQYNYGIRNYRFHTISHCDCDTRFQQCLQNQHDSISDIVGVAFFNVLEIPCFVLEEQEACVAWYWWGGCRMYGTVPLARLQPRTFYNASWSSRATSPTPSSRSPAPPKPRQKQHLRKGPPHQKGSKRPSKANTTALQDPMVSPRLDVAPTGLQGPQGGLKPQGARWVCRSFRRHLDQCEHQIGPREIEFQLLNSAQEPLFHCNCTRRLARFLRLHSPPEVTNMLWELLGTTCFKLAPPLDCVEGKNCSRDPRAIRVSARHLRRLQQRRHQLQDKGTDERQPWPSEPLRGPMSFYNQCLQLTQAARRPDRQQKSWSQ
bovine MsrA act: bovine MsrA enzyme activators, primary screen, biochemical, absorbance, HTS | Methionine sulfoxide reductase A (Bos taurus) | purified bovine MsrA, absorbance read-out | activation, % at 10.6 µM | hit rate 0.3% among 360,000 | AID 602163, 2012; in the data active means activation above about 7.5%;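 further: 0% = vehicle and 100% = reference activator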
sPLA2 confirm: human group III sPLA2 inhibitors, confirmation, biochemical, QFRET, triplicate; shares compounds with sPLA2-III inh; recombinant hGIII-sPLA2, BODIPY PC-A2 QFRET fluorescence; inhibition, % at 12.2 µM; hit rate 34% among 2,000; AID 743280, 2014;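 active means mean inhibition across triplicates above the hit cutoff set in the earlier primary screen, cut at about 19% in these data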;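 further: 0% = enzyme with DMSO and 100% = DMSO wells lacking enzyme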
535nm interf: 535nm fluorescence optical interference, confirmation, artefact control for HGIII-sPLA2 inhibitor project, biochemical, QFRET; shares compounds with sPLA2-III inh; BODIPY FL product fluorescence interference; inhibition, % at 12.2 µM; hit rate 8.5% among 2,000;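 active means average inhibition above the solvent-only control mean plus 3 SD, cut at about 6% in these data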;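 further: 0% = DMSO with substrate plus product and 100% = DMSO with substrate alone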
535nm interf DR: 535nm fluorescence optical interference, dose response, artefact control for HGIII-sPLA2 inhibitor project, biochemical, QFRET. AID 743455, 2014. BODIPY FL product fluorescence interference, cell-free. 240 tested, under 10 active. shares compounds with sPLA2-III inh. IC50, µM;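 active means IC50 at or below 10 µM; inactive means IC50 above 10 µM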
The depositor's hits bear a star; · = not tested or not shown.

SMILES	ARFGAP1 inhibitor	MsrA inh	NR1D1 modulator	ASAP1 inh	sPLA2-III inh	bovine MsrA act	sPLA2 confirm	535nm interf	others
CCOC(=O)[C@@]12CCCC3=C1N(CCC3)C(=O)[C@H]2CC(=O)NCc1cccs1	·	·	0	·	0	·	·	·
O=C(O)c1cccc(Cn2c(Cl)c(/C=N/NC(=O)c3ccccc3Cl)sc2=O)c1	5	4	-2	6	-12	-4	·	·
CCOc1cc(NC(=S)NCc2ccco2)c(OCC)cc1NC(C)=O	-2	0	-2	2	12	1	·	·
COc1cc(C2Nc3cc(C)c(C)cc3NC3=C2C(=O)CC(C)(C)C3)ccc1OC(C)=O (stereo not drawn)	13	4	4	9	24*	-4	8	-9
CCOc1ccc(NC(=S)c2ccncc2)cc1	-4	1	-3	-9	22*	2	4	-8
Nc1ccc(N2CCN(c3cccc(Cl)c3)CC2)cc1	17	0	5	13	23*	4	10	5
C[C@H]1[C@H](NC(=O)c2cccc(Cl)c2)CC[C@@]23CCCN2C(=O)CCC[C@@H]13	·	·	5	·	2	·	·	·
Cc1cc(NS(=O)(=O)c2ccc(NC(=O)Cc3ccc(Cl)c(F)c3)cc2)no1	·	·	-1	·	-22	·	·	·
CCCC(=O)NC(c1ccc(Cl)cc1)c1ccc2cccnc2c1O (stereo not drawn)	12	1	-5	-4	22*	-4	24*	-5
COC(=O)CSc1nnc2n1C(C)(C)Cc1ccccc1-2	5	1	2	6	12	-8	·	·
COc1cccc(C(=O)Oc2cc3c4c(c2)C(C)=CC(C)(C)N4C(=O)C3=O)c1	5	0	-3	0	32*	-1	53*	3	535nm interf DR=>122
O=C(NCc1ccccc1CN1CCCC1)C1CCN(C(=O)c2ccc(Cl)cc2)CC1	11	-1	0	6	0	-1	·	·
NC(=O)c1ncn([C@@H]2O[C@H](C(=O)N[C@H](Cc3c[nH]c4ccccc34)C(=O)O)[C@@H](O)[C@H]2O)n1	3	1	8	-10	-4	·	·	·
CCOC(=O)[C@@]12CN(C(=O)OC(C)(C)C)CC=C1N(Cc1ccc(OC)cc1)C(=O)[C@H]2CC(=O)NCC12CC3CC(CC(C3)C1)C2	·	·	-2	·	8	·	·	·
COc1ccc(-c2nc(-c3ccccc3)[nH]c(=O)c2C#N)cc1	3	1	-4	-11	6	-10	·	·
COc1ccc(C(=O)Nc2cc(C)c3c(=O)oc4ccccc4c3n2)cc1	5	1	21	12	12	1	·	·
CCN(CC(=O)NC(C)(C)C)C(=O)CCl	12	0	-3	-5	20*	-4	2	-1
CSc1nc2cc(Cl)ccc2s1	8	0	3	1	4	1	·	·
O=C(N/N=C/c1ccc(Cl)cc1)c1n[nH]c2c1CCCC2	9	0	-2	12	21*	-4	-2	-5
CNc1nc(-c2ccccc2)nc(-c2ccccc2)c1C#N	8	0	7	3	20*	1	-4	-5
COC(=O)[C@]12C[C@H](CC(=O)N3CCCC3)C(=O)N(CCc3ccc(OC)c(OC)c3)C1=C[C@H](COCc1ccccc1)O[C@@H]2C	·	·	2	·	-6	·	·	·
CC(=O)NC(Cc1ccc(O)cc1)C(=O)O (stereo not drawn)	·	·	4	·	·	·	·	·
CCCS(=O)(=O)c1c(S(=O)(=O)CCC)c2cnccn2c1C(=O)c1ccc(F)cc1	7	1	1	-12	19*	-4	3	-10
CC(=O)OCC(=O)N1CCN(C(=O)C(=O)c2cccc(C(F)(F)F)c2)CC1	12	0	-4	0	22*	·	4	-3
CCCC(=O)O[C@]1(C(=O)CO)CCC2[C@@H]3CCC4=CC(=O)CC[C@]4(C)C3[C@@H](O)C[C@@]21C (stereo partly drawn)	·	·	-2	·	·	·	·	·
SMILES	ARFGAP1 inhibitor	MsrA inh	NR1D1 modulator	ASAP1 inh	sPLA2-III inh	bovine MsrA act	sPLA2 confirm	535nm interf	others
Cc1cccc(NC(=O)CSc2nnc(SCc3ccc(Cl)cc3)s2)c1	·	·	4	·	-22	·	·	·
CCN(CC)C(=O)C12C(=O)Oc3ccccc3C1C2(C)C(=O)c1ccc(F)cc1 (stereo not drawn)	1	-1	1	-5	20*	-1	-2	-8
CN(/N=C/c1ccc2c(c1)OCO2)c1ccccc1	-4	4	2	6	23*	-3	41*	6.6*
COC(=O)C1CC(=O)c2sccc2C1 (stereo not drawn)	1	0	-1	-5	20*	-3	0	-4
O=C(NCCc1ccncc1)Nc1ccc(F)cc1	11	1	-1	3	20*	-11	4	-8
CCOC(=O)Cn1c(C)cc(=O)c2cccc(C)c21	6	1	-8	2	6	-1	·	·
CCCCNC(=O)C[C@H]1C[C@@]2(C(=O)OC)C(=C[C@H](COCc3ccccc3)O[C@@H]2C)N(Cc2ccco2)C1=O	·	·	-4	·	1	·	·	·
Cc1ccc(C)c(OCCCCN2CCCCC2)c1	-2	0	-3	4	21*	-1	-3	-26
CCCOc1ccc(/C=N/NC(=S)Nc2ccccc2[N+](=O)[O-])c(O)c1	0	0	-5	-8	37*	·	56*	12*
CCCCC[n+]1cccc2c3ccccc3ccc21	4	0	-2	-10	2	-6	·	·
COC(=O)C1CN(CCc2ccccc2)CCS(=O)(=O)N1Cc1ccc(C(F)(F)F)cc1 (stereo not drawn)	·	·	4	·	0	·	·	·
CCCCn1c(=S)[nH]c2c(=O)n(C)c(=O)n(C)c21	-9	-1	3	5	7	3	·	·
O=C(Nc1ccccc1)c1cn(CCBr)cn1	18	0	-4	9	20*	-3	6	-6
CCCCC(=O)NC(c1ccc(N(C)C)cc1)c1ccc2cccnc2c1O (stereo not drawn)	5	0	-1	-4	38*	-9	26*	-7
